The text below walks through data of ChEMBL document CHEMBL1132142, “Extension of the polyanionic cosalane pharmacophore as a strategy for increasing anti-HIV potency” (J Med Chem, 1999).

In assay [1] the test system is MT4. As to the kind of experiment: The compound was evaluated for inhibition of cytopathic effect of HIV-2ROD in MT-4 cells. The settings on record: mt4. The class given is functional, cell-based, Homo sapiens.
In assay [2] the test system is MT4. As to the kind of experiment: Compound was tested for binding of the mAb (NEA9305) to the V3 loo[p of gp120, expressed on HIV-1 infected MT-4 cells at 81 uM. The class given is functional, Homo sapiens. The gist of the method:
(§1)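 Binding of mAb NEA9305 to the gp120 V3 loop expressed on HIV-1-infected MT-4 cells was measured at each listed concentration. Results were given as % positive cells and % inhibition, with an isotype mAb control.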

Assay [3] relates to MT4. The assay is described as follows: Compound was tested for binding of the mAb (NEA9305) to the V3 loo[p of gp120, expressed on HIV-1 infected MT-4 cells at 0.65 uM. Format: functional, Homo sapiens. In a few lines:
as §1

Assay [4] relates to CEM-SS. As to the kind of experiment: The compound was evaluated for inhibition of cytopathic effect of HIV-1 RF in CEM-SS cells. The class given is functional, cell-based, Homo sapiens. In a few lines:
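XTT-based microtiter cytoprotection assay measuring protection from HIV-1-induced cytopathic effect, read as percent of the uninfected drug-free control. EC50 is the concentration giving 50% protection in infected cultures. Results were confirmed by cell-free supernatant reverse transcriptase and p24 levels. Each plate was run in triplicate, and the EC50 values from two sister plates were averaged.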
(In general: Cytopathic effects are the visible damage that an infection or toxin causes in cultured cells.)

Assay [5] concerns MT4. The assay is described as follows: Compound was tested for binding of the mAb (NEA9305) to the V3 loo[p of gp120, expressed on HIV-1 infected MT-4 cells at 16 uM. The class given is functional, Homo sapiens. The gist of the method: as §1
For assay [6], the system named is CEM-SS. The assay is described as follows: The compound was evaluated for cytotoxicity in CEM-SS cells. The class given is functional, Homo sapiens. The gist of the method: (§2)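 Uninfected cells (CEM-SS or MT-4, per line) were incubated with the drug in a microtiter XTT assay. Viability was expressed as percent of the uninfected drug-free control. CC50 is the concentration causing 50% cell death. Triplicates were run per plate on two sister plates, and the two plate values were averaged.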

For assay [7], the system named is CD4+ve Th. As to the kind of experiment: Compound was tested for binding of the gp120 (strain IIIb)to the CD4+ T-cell lines at 0.65 uM. The class given is functional. In a few lines:
(§3)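 Recombinant gp120 (strain IIIB) binding to MT-4 (CD4+ T-cell) cells was measured at each listed concentration. Read-out was % positive cells and % inhibition, alongside an isotype mAb control.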

The test system of assay [8] is CD4+ve Th. The assay is described as follows: Compound was tested for binding of the gp120 (strain IIIb)to the CD4+ T-cell lines at 16 uM. The class given is functional. In a few lines: as §3
Assay [9] relates to MT4. As to the kind of experiment: Compound was tested for binding of the mAb (NEA9305) to the V3 loo[p of gp120, expressed ion HIV-1 infected MT-4 cells at 3.2 uM. The class given is functional, Homo sapiens. In a few lines:
as §1

For assay [10], the system named is CD4+ve Th. As to the kind of experiment: Compound was tested for binding of the gp120 (strain IIIb)to the CD4+ T-cell lines at 81 uM. Format: functional. In a few lines:
as §3

The test system of assay [11] is MT4. As to the kind of experiment: The compound was evaluated for cytotoxicity in MT-4 cells. The class given is functional, Homo sapiens. In a few lines:
as §2

Assay [12] deals with CD4+ve Th. The assay is described as follows: Compound was tested for binding of the gp120 (strain IIIb)to the CD4+ T-cell lines at 3.2 uM. The class given is functional. In a few lines:
as §3

Assay [13] has as its system MT4. The assay is described as follows: The compound was evaluated for inhibition of cytopathic effect of HIV-1 IIIB in MT-4 cells. Format: functional, cell-based, Homo sapiens.
The subject of assay [14] is CD4+ve Th. As to the kind of experiment: Compound was tested for binding of the gp120 (strain IIIb)to the CD4+ T-cell lines at 92 uM. The class given is functional. In a few lines:
as §3

Assay [15] relates to MT4. The assay is described as follows: (§4) Compound was tested for binding of the mAb (NEA9305) to the V3 loo[p of gp120, expressed on HIV-1 infected MT-4 cells at 18 uM. The class given is functional, Homo sapiens. The gist of the method: as §1
The subject of assay [16] is MT4. As to the kind of experiment: (§5) Compound was tested for binding of the mAb (NEA9305) to the V3 loo[p of gp120, expressed ion HIV-1 infected MT-4 cells at 3.7 uM. Format: functional, Homo sapiens. In a few lines: as §1
For assay [17], the system named is MT4. As to the kind of experiment: (§6) Compound was tested for binding of the mAb (NEA9305) to the V3 loo[p of gp120, expressed on HIV-1 infected MT-4 cells at 0.73 uM. Format: functional. The settings on record: Homo sapiens. The gist of the method: as §1
For assay [18], the system named is CD4+ve Th. The assay is described as follows: Compound was tested for binding of the gp120 (strain IIIb)to the CD4+ T-cell lines at 0.73 uM. The class given is functional. The gist of the method:
as §3

Assay [19] deals with MT4. The description is as §6. The class given is functional, Homo sapiens. In a few lines: as §1
In assay [20] the test system is MT4. The description is as §5. Format: functional. The settings on record: Homo sapiens. The gist of the method:
as §1

For assay [21], the system named is MT4. The assay is described as follows: (§7) Compound was tested for binding of the mAb (NEA9305) to the V3 loo[p of gp120, expressed on HIV-1 infected MT-4 cells at 92 uM. The class given is functional, Homo sapiens. In a few lines:
as §1

Assay [22] deals with MT4. The description is as §7. Format: functional. The settings on record: Homo sapiens. The gist of the method: as §1
The subject of assay [23] is CD4+ve Th. As to the kind of experiment: Compound was tested for binding of the gp120 (strain IIIb)to the CD4+ T-cell lines at 3.7 uM. Format: functional. In a few lines:
as §3

Assay [24] relates to CD4+ve Th. As to the kind of experiment: Compound was tested for binding of the gp120 (strain IIIb)to the CD4+ T-cell lines at 18 uM. Format: functional. The gist of the method:
as §3

Assay [25] concerns MT4. The assay is described as §4. The class given is functional. The settings on record: Homo sapiens. In a few lines:
as §1

Broadly, the EC50 is the concentration at which the effect is half-maximal. High values mean a need for much substance, low ones an effect from little substance. One may read the inhibition as the change of the read-out against control, counted positive when it falls. Low readings indicate a weak effect, high ones a strong effect. Turning to `CC(C)CCCC(C)[C@H]1CC[C@H]2[C@@H]3CCC4C[C@@H](CCC=C(c5cc(Cl)c(OCc6ccc(C(=O)[O-])cc6)c(C(=O)[O-])c5)c5cc(Cl)c(OCc6ccc(C(=O)[O-])cc6)c(C(=O)[O-])c5)CC[C@]4(C)[C@H]3CC[C@]12C.[Na+].[Na+].[Na+].[Na+]` (some centres not stated), the EC50 came out at 22000 nM in assay [1], 800 nM in assay [4] (cem-ss) and 1400 nM in assay [13] (mt4). In addition, the Positive cells amounted to 26.9% in [2]; 66.6% in assay [3]; 33.6% in assay [5]; 76.2% in assay [7]; 6.9% in [8]; 60.9% in [9]. Further, the figures for the Positive cells in assay [10] and in [12] were 7.8% and 19.9%, respectively. Besides, the figures for the Cytotoxicity in [6] and in assay [11] were 76 µM and 95 µM, respectively. In addition, the inhibition at 0.65 µM in assay [7] was determined as 22%. The compound also had an inhibition at 16 µM in assay [8] of 99%. Moreover, the inhibition at 81 µM in assay [10] was determined as 98%. The inhibition at 3.2 µM in assay [12] was 82%.

In the case of `CC(C)CCCC(C)[C@H]1CC[C@H]2[C@@H]3CCC4C[C@@H](CCC=C(c5cc(Cl)c(OCc6ccc(C(=O)O)cc6)c(C(=O)O)c5)c5cc(Cl)c(OCc6ccc(C(=O)O)cc6)c(C(=O)O)c5)CC[C@]4(C)[C@H]3CC[C@]12C` (some centres not stated), the Positive cells in assay [14] came out at 6.8%; in assay [15], 34.4%; in assay [16], 58.4%; in assay [18], 88.2%; in [19], 65.9%; in assay [21] it was 23.8%. The Positive cells in [23] was 25.3%; in assay [24] it was 8.3%. Moreover, the inhibition at 92 µM in assay [14] worked out at 99%; in [22] it was 76%. Also, the half-maximal effective concentration (EC50) turned out to be 500 nM in assay [4] (Homo sapiens, CEM-SS) and 1700 nM in assay [13] (Homo sapiens, MT4). The Cytotoxicity in [6] was 72 µM; in assay [11], 88 µM. Moreover, the inhibition at 0.73 µM in assay [17] worked out at 3%; in [18], 9%. The inhibition at 3.7 µM in assay [20] turned out to be 16%; in assay [23], 79%. Also, the values for the inhibition at 18 µM in [24] and in assay [25] were 98% and 58%, respectively.
